# Results pooled from the literature.
# Lines come from different studies, so protocols differ.
# Organism: Staphylococcus aureus
Structure (SMILES),assay,system,setting,quantity,value
O=C1NC(=S)S/C1=C\c1c2ccccc2c(-c2ccc(N(c3ccccc3)c3ccccc3)cc2)c2ccccc12,"microbial killing, broth dilution",ATCC43300,,MBC,> 1000 µg/mL
CCn1c(-c2nonc2N)nc2c(C#CC(C)(C)O)ncc(OC[C@H]3CCCNC3)c21,microbial growth,NCTC8325,,MIC,> 30 µM
Clc1ccc(-c2nc3ccccc3[nH]2)cc1Cl,"microbial growth, broth dilution",ATCC29213 MSSA,,MIC,32 µg/mL
O=C(O)CN1C(=O)/C(=C/c2c3ccccc3c(-c3ccc(N(c4ccccc4)c4ccccc4)cc3)c3ccccc23)NC1=S,"microbial killing, broth dilution",ATCC25923,,MBC,> 1000 µg/mL
N#C/C(=C\c1ccc(O)c(O)c1)C(=O)NCc1ccccc1,microbial growth,NCTC8325,,MIC,> 30 µM
[H]/N=C(/N)N[C@H]1[C@H](O)[C@@H](O)[C@H](O[C@@H]2O[C@@H](C)[C@](O)(C=O)[C@H]2O[C@@H]2O[C@@H](CO)[C@H](O)[C@@H](O)[C@@H]2NC)[C@@H](N/C(N)=N\[H])[C@@H]1O,"microbial growth, well diffusion",NCIM5021,250 µg/mL,inhibition zone,22 mm
CC1(C)S[C@@H]2[C@H](NC(=O)[C@H](N)c3ccccc3)C(=O)N2[C@H]1C(=O)O,"microbial growth, agar dilution",ATCC25923,26.93 µM,inhibition,100%
O=C(O)CN1C(=O)/C(=C/c2ccc(-c3ccc(N(c4ccccc4)c4ccccc4)cc3)cc2)SC1=S,"microbial killing, broth dilution",ATCC6538,,MBC,7.8 µg/mL
CC(C)Cc1nn(-c2nc3ccc(Cl)cc3s2)c2c1C(=O)c1ccccc1-2,"microbial growth, well diffusion",NCIM5021,500 µg/mL,inhibition zone,11 mm
O=C(O)CN1C(=O)/C(=C/c2ccc(-c3ccc(N(c4ccccc4)c4ccccc4)cc3)c3ccccc23)SC1=S,"microbial killing, broth dilution",ATCC6538,,MBC,> 1000 µg/mL
CN1CCC(CNc2ccc3ncc(-c4cccc(OC(F)(F)F)c4)n3n2)CC1,microbial growth,NCTC8325,,MIC,> 30 µM
O=C1NC(=S)S/C1=C\c1ccc(-c2ccc(N(c3ccccc3)c3ccccc3)cc2)c2ccccc12,"microbial killing, broth dilution",ATCC6538,,MBC,> 1000 µg/mL
C=CCCCCCCCCCCCC(O)CC(O)CO (stereo not shown),"microbial growth, broth dilution",ATCC29213,,IC50,> 200 µg/mL
Cc1nn(-c2nc3ccccc3s2)c2c1C(=O)c1ccccc1-2,"microbial growth, well diffusion",NCIM5021,250 µg/mL,inhibition zone,10 mm
CN[C@H](CC(C)C)C(=O)N[C@H]1C(=O)N[C@@H](CC(N)=O)C(=O)N[C@H]2C(=O)N[C@H]3C(=O)N[C@H](C(=O)N[C@H](C(=O)O)c4cc(O)cc(O)c4-c4cc3ccc4O)[C@H](O)c3ccc(c(Cl)c3)Oc3cc2cc(c3O[C@@H]2O[C@H](CO)[C@@H](O)[C@H](O)[C@H]2O[C@H]2C[C@](C)(N)[C@H](O)[C@H](C)O2)Oc2ccc(cc2Cl)[C@H]1O,"microbial growth, disc diffusion",ATCC29213,"125 µg/disc, 24 h",inhibition zone,20 mm
O=C(O)CN1C(=O)/C(=C/c2ccc(-c3ccc(N(c4ccccc4)c4ccccc4)cc3)c3ccccc23)NC1=S,"microbial killing, broth dilution",ATCC25923,,MBC,> 1000 µg/mL
Cc1nn(-c2nc3ccc(Cl)cc3s2)c2c1C(=O)c1ccccc1-2,"microbial growth, well diffusion",NCIM5021,250 µg/mL,inhibition zone,10 mm
O=C1NC(=S)S/C1=C\c1ccc(-c2ccc(N(c3ccccc3)c3ccccc3)cc2)cc1,"microbial killing, broth dilution",ATCC25923,,MBC,1000 µg/mL
CC(=O)Oc1cccc2c1[nH]c1c(C3=C[C@@]4(O)CC/C=C\CCCCN5CC[C@@H]3[C@]3(C[C@@H]6/C=C\CCCCN6[C@H]34)C5)nccc12,microbial growth,MRSA,drug-resistant strain,IC50,0.45 µg/mL
CC(C(=O)O)N1C2=NC(c3ccc(Cl)cc3)c3c([nH]c(=O)[nH]c3=O)N2NC1(C)c1ccccc1O (stereo not shown),microbial growth,ATCC25923,"10 µg/mL, 24 h",inhibition zone,14 mm
O=C(Cc1ccc(Cl)c(C(F)(F)F)c1)Nc1ccc2c(c1)OC(F)(F)O2,microbial growth,NCTC8325,24 h,MIC,> 100 µM
CC(C)c1nn(-c2nc3ccc(Br)cc3s2)c2c1C(=O)c1ccccc1-2,"microbial growth, well diffusion",NCIM5021,1000 µg/mL,inhibition zone,12 mm
CCCCCCCCCCCCCC(O)CC(O)CO (stereo not shown),"microbial growth, broth dilution",ATCC29213,,IC50,17.2 µg/mL
O=C(Sc1cccccc1=O)c1cccc(C(F)(F)F)c1,"microbial growth, broth dilution",ATCC29213,,MIC80,> 100 µM
CC(C)Cc1nn(-c2nc3ccc(Br)cc3s2)c2c1C(=O)c1ccccc1-2,"microbial growth, well diffusion",NCIM5021,250 µg/mL,inhibition zone,11 mm
CC(C)c1ccc(O)c(=O)cc1,"microbial growth, broth dilution",ATCC29213,,MIC80,66.7 µM
Cc1cc(C)c(NC(=O)Nc2ccc3c(c2)OC(F)(F)O3)c(C)c1,microbial growth,NCTC8325,,MIC,> 100 µM
O=C(N/N=C/c1ccc([N+](=O)[O-])o1)c1ccc(O)cc1,microbial growth,ATCC700699,,MIC90,15.6 µg/mL
CNC(=O)c1cc(Oc2ccc(NC(=O)NC34CC5CC(CC(C5)C3)C4)cc2)ccn1,microbial growth,NCTC8325,,MIC,> 100 µM
O=C1NC(=S)N/C1=C\c1c2ccccc2c(-c2ccc(N(c3ccccc3)c3ccccc3)cc2)c2ccccc12,"microbial killing, broth dilution",ATCC25923,,MBC,> 1000 µg/mL
O=C(Cc1ccccc1)Sc1cccccc1=O,"microbial growth, broth dilution",ATCC29213,,MIC80,> 100 µM
O=C(N[C@H](CO)[C@H](O)c1ccc([N+](=O)[O-])cc1)C(Cl)Cl,microbial growth,ATCC700699,,MIC90,62.5 µg/mL
CC(C)c1nn(-c2nc3ccc(Cl)cc3s2)c2c1C(=O)c1ccccc1-2,"microbial growth, well diffusion",NCIM5021,500 µg/mL,inhibition zone,11 mm
Cc1cc(Nc2cc(N3CCN(C)CC3)nc(/C=C/c3ccccc3)n2)n[nH]1,microbial growth,NCTC8325,,MIC,> 30 µM
C#CCCCCCCCCCCCC(O)CC(O)CO (stereo not shown),"microbial growth, broth dilution",ATCC33591 MRSA,drug-resistant strain,IC50,86.3 µg/mL
CNC(=O)c1cc(Oc2ccc(NC(=O)Nc3ccc(Oc4ccccc4)cc3)cc2)ccn1,microbial growth,NCTC8325,,MIC,> 100 µM
O=C(Sc1cccccc1=O)c1ccc(C(F)(F)F)cc1,"microbial growth, broth dilution",ATCC29213,,MIC80,> 100 µM
Cc1nn(-c2nc3ccc(Br)cc3s2)c2c1C(=O)c1ccccc1-2,"microbial growth, well diffusion",NCIM5021,1000 µg/mL,inhibition zone,12 mm
CC(C)c1cccc(=O)c(O)c1,"microbial growth, broth dilution",ATCC29213,,MIC80,66.7 µM
COC(=O)/C(=C1/OC(=O)C(c2ccccc2)=C1O)c1ccccc1,microbial growth,ATCC6538,,IC50,32 µM
